Tests used:
Nucleic Acid [1] = assay: Apparent binding constant with polynucleotide Poly (dAT)2 complex measured by fluorescence assay; type: nucleic-acid assay; details: in the assay text read “calf thymus DNA” for “polynucleotide Poly (dAT)2 complex”
Outline: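 Ethidium displacement by fluorescence: excitation 515 nm, emission read over 550-700 nm, [ethidium]/[DNA] molar ratio 12.6:10, drug 0.01-100 µM in BPE buffer pH 7.1. C50 for ethidium displacement taken from a fitted curve; Kapp = (1.26 µM/C50) × K_ethidium, with K_ethidium = 10⁷ M^-1.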

Nucleic Acid [2] = assay: Relative DNA binding affinity was determined as difference in melting temperature (delta Tm) with the polynucleotide Poly (dAT)2 complex and alone Poly (dAT)2; type: nucleic-acid assay
PC-3 = assay: Cytotoxicity towards human prostate cancer PC 3 cell line was determined; type: functional, cell-based
Outline: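 PC 3 cells kept in RPMI 1640 with 10% FCS were seeded at 3 × 10⁴ cells/well. After 3 days they were serum-starved for 24 h, then stimulated with 10 ng/mL EGF plus transferrin 50 ng/mL and selenium 50 pg/mL, with compounds added. Growth was read by MTT colorimetry after a further 72 h.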

Nucleic Acid [3] = assay: Apparent binding constant with calf thymus DNA measured by fluorescence assay

Row | SMILES | K app (Nucleic Acid [1]) [M⁻¹] | ΔTm (Nucleic Acid [2]) [°C] | IC50 (PC-3) [nM] | K app (Nucleic Acid [3]) [M⁻¹]
1 | COc1cc2nc3c(c4c2c(c1OC)N(C(C)=O)CC4)Cc1cc(OCCN)ccc1-3 | 990000 | 7 | > 1000 | –
2 | COc1ccc2c(c1)Cc1c-2nc2cc(OC)c(OC)c3c2c1CCN3 | 1700 | 0 | > 1000 | –
3 | COc1ccc2c(c1)Cc1c-2nc2cc(OC)c(OC)c3c2c1CCN3C(C)=O | – | – | > 1000 | –
4 | COc1cc2nc3c(c4c2c(c1OC)NCC4)Cc1cc(O)ccc1-3 | – | 4 | > 1000 | 672000
5 | COc1cc2nc3c(c4c2c(c1OC)NCC4)Cc1cc(OCCN)ccc1-3 | 5.14e+06 | 14.8 | > 1000 | –
6 | COc1cc2nc3c(c4c2c(c1OC)NCC4)Cc1cc(OCCCN)ccc1-3 | 6.13e+06 | 15.8 | > 1000 | –
7 | COc1cc2nc3c(c4c2c(c1OC)N(C(=O)CN1CCN(C)CC1)CC4)Cc1cc(OCCCN2CCN(C)CC2)ccc1-3 | 3.04e+06 | 32.5 | > 1000 | –
8 | COc1cc2nc3c(c4c2c(c1OC)N(C(=O)CN1CCN(C)CC1)CC4)Cc1cc(OCCCN)ccc1-3 | – | 22.5 | > 1000 | 2.78e+06
9 | COc1cc2nc3c(c4c2c(c1OC)N(C(C)=O)CC4)Cc1cc(OCCCN)ccc1-3 | – | 6 | > 1000 | 293000
10 | COc1cc2nc3c(c4c2c(c1OC)N(C(C)=O)CC4)Cc1ccccc1-3 | – | – | > 1000 | –
11 | COc1cc2nc3c(c4c2c(c1OC)N(C(C)=O)CC4)Cc1cc(OCCCN2CCN(C)CC2)ccc1-3 | 3.58e+06 | 3.8 | > 1000 | –
12 | COc1cc2nc3c(c4c2c(c1OC)N(C(C)=O)CC4)Cc1cc(O)ccc1-3 | 677000 | 3.1 | > 1000 | –
13 | COc1cc2nc3c(c4c2c(c1OC)NCC4)Cc1cc(OCCCN2CCN(C)CC2)ccc1-3 | 301000 | 10 | 6.5 | –
14 | COc1cc2nc3c(c4c2c(c1OC)NCC4)CCc1cc(O)ccc1-3 | 1600 | 1.1 | > 1000 | –
15 | COc1cc2nc3c(c4c2c(c1OC)NCC4)Cc1ccccc1-3 | 3100 | 0 | > 1000 | –
16 | COc1cc2nc3c(c4c2c(c1OC)N(C(=O)CN1CCN(C)CC1)CC4)Cc1cc(OCCN)ccc1-3 | 503000 | 19.6 | > 1000 | –

Reference: ChEMBL document CHEMBL1148358, “DNA binding to guide the development of tetrahydroindeno[1,2-b]pyrido[4,3,2-de]quinoline derivatives as cytotoxic agents” (J Med Chem, 2004)
